Measured values from ChEMBL document CHEMBL4138275, “Taccalonolide Microtubule Stabilizers Generated Using Semisynthesis Define the Effects of Mono Acyloxy Moieties at C-7 or C-15 and Disubstitutions at C-7 and C-25” (J Nat Prod, 2018).
The source made the active and inactive calls. No cut-off for these calls is given here.

What was measured:
HeLa [1] = test: Antiproliferative activity against human HeLa cells after 48 hrs by sulforhodamine B assay; type: functional, cell-based
Method in brief: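 HeLa cells (STR-validated) grown in BME with 10% FBS and gentamycin, seeded 2500/well, left to adhere overnight, then exposed to compounds for 48 h. Cell density read by sulforhodamine B staining. IC50 is the concentration giving 50% inhibition of cell density versus vehicle, fitted by nonlinear regression. Mean of 3 or 4 experiments, each in triplicate, ±SD.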

HeLa [2] = test: Induction of microtubule stabilization in human HeLa cells assessed as formation of multiple aberrant mitotic spindle at 5 times IC50 after 18 hrs by indirect immunofluorescence assay; type: cell-based
Method in brief: (§1)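 HeLa cells treated for 18 h at 5-fold each compound's own antiproliferative IC50, with EtOH as vehicle control. Mitotic and interphase microtubules stained by indirect immunofluorescence with a β-tubulin antibody and viewed by fluorescence microscopy.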

HeLa [3] = test: Induction of microtubule stabilization in human HeLa cells assessed as bundling of interphase microtubule at 5 times IC50 after 18 hrs by indirect immunofluorescence assay; type: cell-based; method in brief: as §1
Sus scrofa = species: Sus scrofa; test: Induction of porcine brain tubulin polymerization at 5 uM by turbidimetric method
Method in brief: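 Compound or vehicle (1% EtOH) added; samples prepared on ice, then warmed to 37 °C to start polymerization. Rate and extent followed turbidimetrically at 340 nm.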

[4] = Toxicity in ip dosed athymic nude mouse harboring tumor; type: organism-based; settings: in vivo
Method in brief: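 Dose tolerance was assessed in tumor-bearing mice carrying drug-sensitive or drug-resistant xenografts, with compound given by ip injection. A cumulative maximal tolerated dose was determined.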

NCI/ADR-RES [5] = test: Antitumor activity against human NCI/ADR-RES cells xenografted in athymic nude mouse administered via ip; type: functional, cell-based
NCI/ADR-RES [6] = test: Antitumor activity against human NCI/ADR-RES cells xenografted in athymic nude mouse assessed as reduction in tumor growth at 20 ug administered intratumorally on day day 0, 3, 6, 10 and 14 measured on day 0 post dose; type: functional, cell-based
Method in brief: (§2)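 NCI/ADR-RES tumor fragments implanted s.c. in the flanks of female athymic nude mice. Randomized at a mean tumor volume of 250 mm3 (range 100−465). Dosing was 20 μg in 200 μL of 10% EtOH/PBS by intratumoral injection on days 0, 3, 6, 10 and 14; vehicle and paclitaxel groups ran alongside. Caliper volume = L×W×H. Mice were euthanized at 1500 mm3. Two-way ANOVA with Tukey post hoc.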

NCI/ADR-RES [7] = test: Antitumor activity against human NCI/ADR-RES cells xenografted in athymic nude mouse assessed as reduction in tumor growth at 20 ug administered intratumorally on day 0, 3, 6, 10 and 14 measured on day 10 post dose; type: functional, cell-based
Method in brief: (§3)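 NCI/ADR-RES tumor fragments implanted s.c. in flanks of female athymic nude mice. At about 250 mm3 (100−465 mm3), mice were grouped (n = 7−9). Tumors were injected directly with 200 μL on days 0, 3, 6, 10 and 14: 20 μg in 10% EtOH/PBS, paclitaxel 40 μg in 1% Cremophor/EtOH in PBS, or vehicle. Volume = length × width × height by calipers.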

Mus musculus [8] = test: Toxicity in athymic nude mouse xenografted with human NCI/ADR-RES cells assessed as weight loss at 20 ug administered intratumorally on day 0, 3, 6, 10 and 14 measured on day 10; type: organism-based; settings: in vivo, other; method in brief: as §2
NCI/ADR-RES [9] = test: Antitumor activity against human NCI/ADR-RES cells xenografted in athymic nude mouse assessed as reduction in tumor growth at 20 ug administered intratumorally on day 0, 3, 6, 10 and 14 measured on day 12 to 14 post dose; type: functional, cell-based; method in brief: as §2
NCI/ADR-RES [10] = test: Antitumor activity against human NCI/ADR-RES cells xenografted in athymic nude mouse assessed as delay in tumor growth at 20 ug administered intratumorally on day 0, 3, 6, 10 and 14 measured up to 54 days starting from 5 days post last dose; type: functional, cell-based; method in brief: as §3
NCI/ADR-RES [11] = test: Antitumor activity against human NCI/ADR-RES cells xenografted in athymic nude mouse assessed as tumor volume at 20 ug administered intratumorally on day 0, 3, 6, 10 and 14 measured up to 45 days starting from 5 days post last dose; type: functional; method in brief: as §3
NCI/ADR-RES [12] = test: Antitumor activity against human NCI/ADR-RES cells xenografted in athymic nude mouse assessed as reduction in tumor growth at 20 ug administered intratumorally on day 0, 3, 6, 10 and 14 measured on day 12; type: functional, cell-based; method in brief: as §2
Mus musculus [13] = test: Toxicity in athymic nude mouse xenografted with human NCI/ADR-RES cells assessed as adverse effect at 20 ug administered intratumorally on day 0, 3, 6, 10 and 14 measured on day 12; type: organism-based; settings: in vivo, other; method in brief: as §2
NCI/ADR-RES [14] = test: Antitumor activity against human NCI/ADR-RES cells xenografted in athymic nude mouse assessed as time required to show half of the tumors to reach tumor volume <1500 mm3 at 20 ug administered intratumorally on day 0, 3, 6, 10 and 14 measured after 5 days; type: functional; method in brief: as §2

| SMILES | IC50 (HeLa [1]) | Activity (HeLa [2]) | Activity (HeLa [3]) | Activity (Sus scrofa) | MTD [4] | Activity (NCI/ADR-RES [5]) | Activity (NCI/ADR-RES [6]) | Activity (NCI/ADR-RES [7]) | Activity (Mus musculus [8]) | Activity (NCI/ADR-RES [9]) | Activity (NCI/ADR-RES [10]) | Activity (NCI/ADR-RES [11]) | Activity (NCI/ADR-RES [12]) | Activity (Mus musculus [13]) | Time (NCI/ADR-RES [14]) |
| --- | --- | --- | --- | --- | --- | --- | --- | --- | --- | --- | --- | --- | --- | --- | --- |
| CC(=O)O[C@H]1[C@H]2[C@H]([C@@H]3[C@@H](OC(=O)CC(C)C)[C@@H]4[C@H]([C@H](C)[C@H]5O[C@]56OC(=O)[C@@](C)(O)[C@]46C)[C@@]3(C)[C@H]1OC(C)=O)[C@@H](O)C(=O)[C@H]1C[C@@H]3O[C@@H]3[C@H](OC(C)=O)[C@]21C | 2.7 nM | Active | Active | Active | < 10 mg/kg | inactive | Active | Active | Non-Toxic | Active | Active | <1500 mm3 | – | – | – |
| CC(=O)O[C@H]1[C@H]2[C@H]([C@@H]3[C@@H](O)[C@@H]4[C@H]([C@H](C)[C@H]5O[C@]56OC(=O)[C@@](C)(O)[C@]46C)[C@@]3(C)[C@H]1OC(C)=O)[C@@H](OC(=O)CC(C)C)C(=O)[C@H]1C[C@@H]3O[C@@H]3[C@H](OC(C)=O)[C@]21C | 2.4 nM | Active | Active | Active | < 10 mg/kg | inactive | Active | – | – | Active | – | – | Active | Non-Toxic | 38 days |
